Reference: ChEMBL document CHEMBL1122557, “Antiallergic agents. 3. N-(1H-tetrazol-5-yl)-2-pyridinecarboxamides” (1984)
Calls of active or inactive are those of the source. The rule behind the calls is not given here.

Experiments:
Rattus norvegicus [1] = assay: Inhibition of passive cutaneous anaphylaxis following 10 mg/kg p.o. administration.; type: functional; details: route oral
In short: (§1)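 Rat passive cutaneous anaphylaxis model, with test agents given by the oral route.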

Rattus norvegicus [2] = assay: Inhibition of passive cutaneous anaphylaxis following 3 mg/kg p.o. administration.; type: functional; details: route oral; in short: as §1
Rattus norvegicus [3] = assay: Inhibition of passive cutaneous anaphylaxis following 30 mg/kg p.o. administration.; type: functional; details: route oral; in short: as §1
Rattus norvegicus [4] = assay: Inhibition of passive cutaneous anaphylaxis following 10 mg/kg p.o. administration; Inactive.; type: functional, organism-based; design: dose 10 mg/kg; details: at 10 mg/kg; in short: as §1
Rattus norvegicus [5] = assay: Inhibition of passive cutaneous anaphylaxis following 1 mg/kg p.o. administration.; type: functional; details: route oral; in short: as §1
Rattus norvegicus [6] = assay: Inhibition of passive cutaneous anaphylaxis following 3 mg/kg p.o. (5 min pretreatment) administration.; type: functional; details: route oral; in short: as §1

**Q.** `COc1cc(C)nc(C(=O)Nc2nn[nH]n2)c1` was tested. Which inhibition in vivo at 10 mg/kg (Rattus norvegicus [1]) did it give?
**A.** Its inhibition in vivo at 10 mg/kg is 20%.

**Q.** `CCCCOc1cccc(C(=O)Nc2nn[nH]n2)n1` was tested. Which inhibition in vivo at 10 mg/kg (Rattus norvegicus [1]) did it give?
**A.** The inhibition in vivo at 10 mg/kg was 8%.

**Q.** What about the inhibition in vivo at 3 mg/kg (Rattus norvegicus [2]) of the same compound?
**A.** The inhibition in vivo at 3 mg/kg was 18%.

**Q.** Which results are given for `O=C(Nc1nn[nH]n1)c1cccnc1`?
**A.** inhibition in vivo at 10 mg/kg (Rattus norvegicus [1]): 3%; inhibition in vivo at 3 mg/kg (Rattus norvegicus [2]): 4%; inhibition in vivo at 30 mg/kg (Rattus norvegicus [3]): 18%

**Q.** How did the inhibition in vivo at 30 mg/kg (Rattus norvegicus [3]) turn out when `O=C(Nc1nn[nH]n1)c1ccncc1` was run?
**A.** The inhibition in vivo at 30 mg/kg was 57%.

**Q.** With `CNc1ccc(-c2cc(C)cc(C(=O)Nc3nn[nH]n3)n2)cc1` as the compound, how does the inhibition in vivo at 3 mg/kg (Rattus norvegicus [2]) read?
**A.** The inhibition in vivo at 3 mg/kg was 89%.

**Q.** `Cc1ccc(C(=O)Nc2nn[nH]n2)nc1` was tested. Which inhibition in vivo at 10 mg/kg (Rattus norvegicus [1]) did it give?
**A.** The inhibition in vivo at 10 mg/kg was 42%.

**Q.** How did the inhibition (Rattus norvegicus [4]) turn out when `CCOC(=O)C(=O)Nc1cccc(/C=C/c2ccccc2)n1` was run?
**A.** The inhibition was “inactive”.

**Q.** `O=C(Nc1nn[nH]n1)c1cccc(Oc2ccccc2)n1` was tested. Which inhibition in vivo at 10 mg/kg (Rattus norvegicus [1]) did it give?
**A.** The inhibition in vivo at 10 mg/kg was 0%.

**Q.** Which inhibition in vivo at 1 mg/kg (Rattus norvegicus [5]) does the source give for `Cc1ccnc(C(=O)Nc2nn[nH]n2)c1` here?
**A.** The inhibition in vivo at 1 mg/kg was 28%.

**Q.** What about the inhibition in vivo at 3 mg/kg (Rattus norvegicus [2]) of the same compound?
**A.** The inhibition in vivo at 3 mg/kg was 42%.

**Q.** What about the inhibition in vivo at 3 mg/kg (Rattus norvegicus [6]) of the same compound?
**A.** The inhibition in vivo at 3 mg/kg was 51%.

**Q.** `O=C(Nc1nn[nH]n1)c1cc([N+](=O)[O-])ccn1` was tested. Which inhibition in vivo at 10 mg/kg (Rattus norvegicus [1]) did it give?
**A.** Its inhibition in vivo at 10 mg/kg is 38%.

**Q.** Which results are given for `CCc1ccnc(C(=O)Nc2nn[nH]n2)c1`?
**A.** inhibition in vivo at 1 mg/kg (Rattus norvegicus [5]): 32%; inhibition in vivo at 3 mg/kg (Rattus norvegicus [2]): 29%; inhibition in vivo at 3 mg/kg (Rattus norvegicus [6]): 54%

**Q.** For `CCCc1cccc(C(=O)Nc2nn[nH]n2)n1`, which inhibition in vivo at 10 mg/kg (Rattus norvegicus [1]) is on record?
**A.** The inhibition in vivo at 10 mg/kg was 38%.

**Q.** With `CCCCc1ccnc(C(=O)Nc2nn[nH]n2)c1` as the compound, how does the inhibition in vivo at 10 mg/kg (Rattus norvegicus [1]) read?
**A.** The inhibition in vivo at 10 mg/kg was 54%.

**Q.** What about the inhibition in vivo at 3 mg/kg (Rattus norvegicus [2]) of the same compound?
**A.** Its inhibition in vivo at 3 mg/kg is 33%.

**Q.** Which results are given for `Cc1cccc(C(=O)Nc2nn[nH]n2)n1`?
**A.** inhibition in vivo at 1 mg/kg (Rattus norvegicus [5]): 40%; inhibition in vivo at 3 mg/kg (Rattus norvegicus [2]): 46%; inhibition in vivo at 3 mg/kg (Rattus norvegicus [6]): 73%

**Q.** With `COc1cccnc1C(=O)Nc1nn[nH]n1` as the compound, how does the inhibition in vivo at 10 mg/kg (Rattus norvegicus [1]) read?
**A.** Its inhibition in vivo at 10 mg/kg is 0%.

**Q.** For `CCCCc1cccc(C(=O)Nc2nn[nH]n2)n1`, which inhibition in vivo at 10 mg/kg (Rattus norvegicus [1]) is on record?
**A.** Its inhibition in vivo at 10 mg/kg is 18%.

**Q.** `COc1cccc(C(=O)Nc2nn[nH]n2)n1` was tested. Which inhibition in vivo at 10 mg/kg (Rattus norvegicus [1]) did it give?
**A.** The inhibition in vivo at 10 mg/kg was 58%.

**Q.** And the inhibition in vivo at 3 mg/kg (Rattus norvegicus [2])?
**A.** Its inhibition in vivo at 3 mg/kg is 36%.

**Q.** For `O=C(Nc1nn[nH]n1)c1cccc(/C=C/c2ccccc2)n1`, which inhibition in vivo at 1 mg/kg (Rattus norvegicus [5]) is on record?
**A.** Its inhibition in vivo at 1 mg/kg is 53%.

**Q.** What about the inhibition in vivo at 3 mg/kg (Rattus norvegicus [2]) of the same compound?
**A.** Its inhibition in vivo at 3 mg/kg is 73%.

**Q.** What about the inhibition in vivo at 3 mg/kg (Rattus norvegicus [6]) of the same compound?
**A.** Its inhibition in vivo at 3 mg/kg is 75%.

**Q.** Which results are given for `Cc1ccc(C)c(C(=O)Nc2nn[nH]n2)n1`?
**A.** inhibition in vivo at 1 mg/kg (Rattus norvegicus [5]): 37%; inhibition in vivo at 3 mg/kg (Rattus norvegicus [2]): 65%; inhibition in vivo at 3 mg/kg (Rattus norvegicus [6]): 72%

**Q.** With `Cc1cc(C)nc(C(=O)Nc2nn[nH]n2)c1` as the compound, how does the inhibition in vivo at 3 mg/kg (Rattus norvegicus [2]) read?
**A.** Its inhibition in vivo at 3 mg/kg is 44%.

**Q.** What about the inhibition in vivo at 3 mg/kg (Rattus norvegicus [6]) of the same compound?
**A.** Its inhibition in vivo at 3 mg/kg is 37%.

**Q.** Which results are given for `O=C(Nc1nn[nH]n1)c1ccccn1`?
**A.** inhibition in vivo at 1 mg/kg (Rattus norvegicus [5]): 0%; inhibition in vivo at 10 mg/kg (Rattus norvegicus [1]): 35%; inhibition in vivo at 3 mg/kg (Rattus norvegicus [2]): 29%; inhibition in vivo at 30 mg/kg (Rattus norvegicus [3]): 100%

**Q.** How did the inhibition (Rattus norvegicus [4]) turn out when `O=C(O)C(=O)Nc1cccc(/C=C/c2ccccc2)n1` was run?
**A.** The inhibition was “inactive”.

**Q.** `COc1ccnc(C(=O)Nc2nn[nH]n2)c1` was tested. Which inhibition in vivo at 10 mg/kg (Rattus norvegicus [1]) did it give?
**A.** The inhibition in vivo at 10 mg/kg was 88%.

**Q.** Which inhibition (Rattus norvegicus [4]) does the source give for `O=C(O)c1cccc(/C=C/c2ccccc2)n1` here?
**A.** Its inhibition is “inactive”.

**Q.** For `O=C(Nc1nn[nH]n1)c1cccc(Br)n1`, which inhibition in vivo at 10 mg/kg (Rattus norvegicus [1]) is on record?
**A.** The inhibition in vivo at 10 mg/kg was 48%.

**Q.** What about the inhibition in vivo at 3 mg/kg (Rattus norvegicus [2]) of the same compound?
**A.** Its inhibition in vivo at 3 mg/kg is 38%.

**Q.** Which inhibition in vivo at 10 mg/kg (Rattus norvegicus [1]) does the source give for `CSc1ccc(C(=O)Nc2nn[nH]n2)nc1` here?
**A.** Its inhibition in vivo at 10 mg/kg is 29%.

**Q.** How did the inhibition in vivo at 1 mg/kg (Rattus norvegicus [5]) turn out when `O=C(Nc1nn[nH]n1)c1cc(Cl)ccn1` was run?
**A.** Its inhibition in vivo at 1 mg/kg is 38%.

**Q.** What about the inhibition in vivo at 10 mg/kg (Rattus norvegicus [1]) of the same compound?
**A.** The inhibition in vivo at 10 mg/kg was 100%.

**Q.** What about the inhibition in vivo at 3 mg/kg (Rattus norvegicus [2]) of the same compound?
**A.** Its inhibition in vivo at 3 mg/kg is 72%.

**Q.** What about the inhibition in vivo at 3 mg/kg (Rattus norvegicus [6]) of the same compound?
**A.** Its inhibition in vivo at 3 mg/kg is 71%.

**Q.** How did the inhibition in vivo at 10 mg/kg (Rattus norvegicus [1]) turn out when `Cc1cc([N+](=O)[O-])cc(C(=O)Nc2nn[nH]n2)n1` was run?
**A.** The inhibition in vivo at 10 mg/kg was 6%.

**Q.** For `Cc1cccnc1C(=O)Nc1nn[nH]n1`, which inhibition in vivo at 10 mg/kg (Rattus norvegicus [1]) is on record?
**A.** The inhibition in vivo at 10 mg/kg was 69%.

**Q.** For `O=C(Nc1nn[nH]n1)c1cccc(CCc2ccccc2)n1`, which inhibition in vivo at 10 mg/kg (Rattus norvegicus [1]) is on record?
**A.** Its inhibition in vivo at 10 mg/kg is 45%.

**Q.** `O=C(Nc1nn[nH]n1)c1cc(Br)ccn1` was tested. Which inhibition in vivo at 1 mg/kg (Rattus norvegicus [5]) did it give?
**A.** Its inhibition in vivo at 1 mg/kg is 9%.

**Q.** What about the inhibition in vivo at 10 mg/kg (Rattus norvegicus [1]) of the same compound?
**A.** Its inhibition in vivo at 10 mg/kg is 100%.

**Q.** What about the inhibition in vivo at 3 mg/kg (Rattus norvegicus [2]) of the same compound?
**A.** The inhibition in vivo at 3 mg/kg was 34%.

**Q.** With `Cc1cc(Cl)cc(C(=O)Nc2nn[nH]n2)n1` as the compound, how does the inhibition in vivo at 1 mg/kg (Rattus norvegicus [5]) read?
**A.** The inhibition in vivo at 1 mg/kg was 66%.

**Q.** What about the inhibition in vivo at 10 mg/kg (Rattus norvegicus [1]) of the same compound?
**A.** The inhibition in vivo at 10 mg/kg was 100%.

**Q.** And the inhibition in vivo at 3 mg/kg (Rattus norvegicus [6])?
**A.** The inhibition in vivo at 3 mg/kg was 85%.

**Q.** Which results are given for `O=C(Nc1nn[nH]n1)c1cccc(Cl)n1`?
**A.** inhibition in vivo at 10 mg/kg (Rattus norvegicus [1]): 13%; inhibition in vivo at 3 mg/kg (Rattus norvegicus [2]): 18%

**Q.** Which inhibition in vivo at 10 mg/kg (Rattus norvegicus [1]) does the source give for `O=C(Nc1nn[nH]n1)c1ncccc1Cl` here?
**A.** Its inhibition in vivo at 10 mg/kg is 22%.

**Q.** What does the source list for `CC(C)c1ccnc(C(=O)Nc2nn[nH]n2)c1`?
**A.** inhibition in vivo at 1 mg/kg (Rattus norvegicus [5]): 36%; inhibition in vivo at 3 mg/kg (Rattus norvegicus [2]): 34%

**Q.** Which inhibition in vivo at 10 mg/kg (Rattus norvegicus [1]) does the source give for `Cc1ccc(C(=O)Nc2nn[nH]n2)nc1C` here?
**A.** Its inhibition in vivo at 10 mg/kg is 42%.

**Q.** How did the inhibition (Rattus norvegicus [4]) turn out when `C(=C\c1cccc(-c2nn[nH]n2)n1)/c1ccccc1` was run?
**A.** The inhibition was “inactive”.
